Measurements: ChEMBL document CHEMBL3872222, “Synthesis of novel curcuminoids accommodating a central β-enaminone motif and their impact on cell growth and oxidative stress” (Eur J Med Chem, 2016)
In brackets after ≈: the same amount, converted by molar mass.

Legend:
[1] = Solubility of the compound in serum-free DMEM assessed as compound concentration required for crystal formation measured after 1 day by microscopic analysis; format: physicochemical; conditions: 24 h
In short: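 Compound at 0, 0.5, 1, 5, 10, 25 and 50 μM in serum-free DMEM incubated 1 day at 37 °C, 10% CO2, then examined for crystal formation.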

[2] = Antioxidant activity assessed as inhibition of DPPH radical activity at 1 uM measured after 30 mins under dark conditions by spectrophotometric analysis relative to control; format: functional
[3] = Growth inhibition of CHOK1 cells assessed as mitochondrial activity measured after 72 hrs by MTT assay; format: functional, cell-based; conditions: Cricetulus griseus, CHO-K1, 72 h
In short: (§1)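 Seeded 20000 cells/well in DMEM+glutamax, NEAA, P/S, FBS; after 1 day treated 1, 5, 10, 25 μM in serum-free medium (DMSO under 0.1%) for 3 days. MTT (5 mg/ml in PBS) 2 h at 37 °C, 10% CO2 in dark; formazan dissolved in DMSO, absorbance 570 nm; triplicate; IC50 derived.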

[4] = Antioxidant activity assessed as trolox equivalent of ferric ion reducing activity using Fe3+-TPTZ by measuring Fe2+-TPTZ formation after 4 mins by UV-vis spectrophotometry based FRAP assay; format: functional
In short: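 FRAP reagent: 300 mM acetate buffer, 10 mM TPTZ in ethanol and 20 mM FeCl3 (in dilute HCl) combined 10:1:1, TPTZ and iron freshly made. Sample mixed 1:9 with reagent; absorbance 593 nm after 4 min. Expressed as trolox equivalents per μM from slope of linear plot versus analog concentration.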

[5] = Growth inhibition of CHOK1 cells measured after 72 hrs by SRB assay; format: functional, cell-based; conditions: Cricetulus griseus, CHO-K1, 72 h
In short: (§2)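 20000 cells/well treated after 1 day at 1, 5, 10, 25 μM, serum-free, for 3 days. Fixed with 50% TCA 1 h at 4 °C, stained 30 min with 0.4% sulforhodamine B in 1% acetic acid, rinsed with 1% acetic acid, dye dissolved in 10 mM Tris, absorbance 490 nm; triplicate; IC50 derived.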

[6] = Growth inhibition of human HT-29 cells measured after 72 hrs by SRB assay; format: functional, cell-based; conditions: HT-29, 72 h; in short: as §2
[7] = Growth inhibition of undifferentiated human Caco2 cells assessed as mitochondrial activity measured after 72 hrs by MTT assay; format: functional, cell-based; conditions: Caco-2, 72 h; in short: as §1
[8] = Growth inhibition of undifferentiated human Caco2 cells measured after 72 hrs by SRB assay; format: functional, cell-based; conditions: Caco-2, 72 h; in short: as §2
[9] = Growth inhibition of differentiated human Caco2 cells assessed as mitochondrial activity measured after 72 hrs by MTT assay; format: cell-based; conditions: Caco-2, 72 h; in short: as §1
[10] = Growth inhibition of differentiated human Caco2 cells measured after 72 hrs by SRB assay; format: cell-based; conditions: Caco-2, 72 h; in short: as §2
[11] = Growth inhibition of human HT-29 cells assessed as mitochondrial activity measured after 72 hrs by MTT assay; format: functional, cell-based; conditions: HT-29, 72 h; in short: as §1
[12] = Growth inhibition of human EAhy926 cells assessed as mitochondrial activity measured after 72 hrs by MTT assay; format: cell-based; conditions: EA.hy 926, 72 h; in short: as §1
[13] = Growth inhibition of human EAhy926 cells measured after 72 hrs by SRB assay; format: cell-based; conditions: EA.hy 926, 72 h; in short: as §2
[14] = tested on: EA.hy 926; test: Effect on oxidative stress in human EAhy926 cells assessed as intracellular ROS level at 1 uM after overnight incubation by DCFH-DA staining based fluorescence assay relative to control; format: functional
In short: (§3)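 Cells grown in DMEM+glutamax, 1% NEAA, 1% P/S, 10% FBS; seeded 20000/well, treated at confluency overnight in serum-free medium, DMSO under 0.1% final. Loaded with 20 μM DCFH-DA 30 min at 37 °C, 10% CO2; washed, phenol red-free medium 1 h, then serum-free medium; fluorescence ex 485/em 535 nm. Percent of untreated; two-tailed unequal-variance t-test, n≥6.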

[15] = tested on: CHO; test: Effect on oxidative stress in CHO cells assessed as intracellular ROS level at 1 uM after overnight incubation by DCFH-DA staining based fluorescence assay relative to control; format: functional, Cricetulus griseus; in short: as §3
[16] = tested on: CHO; test: Effect on oxidative stress in CHO cells assessed as intracellular ROS level at 10 uM after overnight incubation by DCFH-DA staining based fluorescence assay relative to control; format: functional, Cricetulus griseus; in short: as §3
[17] = tested on: Caco-2; test: Effect on oxidative stress in undifferentiated human Caco2 cells assessed as intracellular ROS level at 1 uM after overnight incubation by DCFH-DA staining based fluorescence assay relative to control; format: functional; in short: as §3
[18] = tested on: Caco-2; test: Effect on oxidative stress in undifferentiated human Caco2 cells assessed as intracellular ROS level at 10 uM after overnight incubation by DCFH-DA staining based fluorescence assay relative to control; format: functional; in short: as §3
[19] = tested on: HT-29; test: Effect on oxidative stress in human HT-29 cells assessed as intracellular ROS level at 1 uM after overnight incubation by DCFH-DA staining based fluorescence assay relative to control; format: functional; in short: as §3
[20] = tested on: HT-29; test: Effect on oxidative stress in human HT-29 cells assessed as intracellular ROS level at 10 uM after overnight incubation by DCFH-DA staining based fluorescence assay relative to control; format: functional; in short: as §3
[21] = tested on: EA.hy 926; test: Effect on oxidative stress in human EAhy926 cells assessed as intracellular ROS level at 10 uM after overnight incubation by DCFH-DA staining based fluorescence assay relative to control; format: functional; in short: as §3
[22] = tested on: HT-29; test: Antioxidant activity in human HT-29 cells assessed as decrease in intracellular ROS level after overnight incubation by DCFH-DA staining based fluorescence assay; format: functional, cell-based; in short: as §3
[23] = tested on: HT-29; test: Antioxidant activity in human HT-29 cells assessed as decrease in intracellular ROS level after overnight incubation by DCFH-DA staining based fluorescence assay

CCC(C)NC(=C\C(=O)/C=C/c1ccc(O)c(OC)c1)/C=C/c1ccc(O)c(OC)c1 (configuration not stated)
solubility [1]: 50 µM (≈ 21.2 µg/mL)
inhibition [2]: 0.13%
IC50 [3]: > 25 µM
Activity [4]: 1.08 µMequiv/µM
IC50 [5]: > 25 µM
IC50 [6]: 22.3 µM
IC50 [7]: > 25 µM
IC50 [8]: > 25 µM
IC50 [9]: > 25 µM
IC50 [10]: > 25 µM
IC50 [11]: > 25 µM
IC50 [12]: > 25 µM
IC50 [13]: > 25 µM
Activity [14]: 85%
Activity [15]: 107%
Activity [16]: 112%
Activity [17]: 91%
Activity [18]: 66%
Activity [19]: 99%
Activity [20]: 90%
Activity [21]: 184%

COc1cc(/C=C/C(=O)CC(=O)/C=C/c2ccc(O)c(OC)c2)ccc1O [CURCUMIN]
solubility [1]: 0.5 µM (≈ 0.184 µg/mL)
inhibition [2]: 0.15%
IC50 [3]: 7.5 µM
Activity [4]: 1 µMequiv/µM
IC50 [5]: > 25 µM
IC50 [6]: > 25 µM
IC50 [7]: > 25 µM
IC50 [8]: > 25 µM
IC50 [9]: > 25 µM
IC50 [10]: > 25 µM
IC50 [11]: > 25 µM
IC50 [12]: > 25 µM
IC50 [13]: > 25 µM
Activity [14]: 91%
Activity [15]: 112%
Activity [16]: 97%
Activity [17]: 84%
Activity [18]: 77%
Activity [19]: 67%
Activity [20]: 65%
Activity [21]: 88%
Activity [22]: Dose-dependent effect
Activity [23]: Dose-dependent effect

COc1cc(/C=C/C(=O)/C=C(/C=C/c2ccc(O)c(OC)c2)NC2CCCCC2)ccc1O
solubility [1]: 25 µM (≈ 11.2 µg/mL)
inhibition [2]: 0.13%
IC50 [3]: 24.7 µM
Activity [4]: 0.83 µMequiv/µM
IC50 [5]: > 25 µM
IC50 [6]: > 25 µM
IC50 [7]: > 25 µM
IC50 [8]: 5.1 µM
IC50 [9]: > 25 µM
IC50 [10]: > 25 µM
IC50 [11]: > 25 µM
IC50 [12]: > 25 µM
IC50 [13]: > 25 µM
Activity [14]: 91%
Activity [15]: 137%
Activity [16]: 122%
Activity [17]: 88%
Activity [18]: 63%
Activity [19]: 80%
Activity [20]: 74%
Activity [21]: 191%

COc1cc(/C=C/C(=O)/C=C(/C=C/c2ccc(O)c(OC)c2)NCC(C)C)ccc1O
solubility [1]: 25 µM (≈ 10.6 µg/mL)
inhibition [2]: 0.09%
IC50 [3]: > 25 µM
Activity [4]: 0.89 µMequiv/µM
IC50 [5]: > 25 µM
IC50 [6]: 24 µM
IC50 [7]: > 25 µM
IC50 [8]: > 25 µM
IC50 [9]: > 25 µM
IC50 [10]: > 25 µM
IC50 [11]: 24.5 µM
IC50 [12]: > 25 µM
IC50 [13]: > 25 µM
Activity [14]: 83%
Activity [15]: 104%
Activity [16]: 118%
Activity [17]: 91%
Activity [18]: 74%
Activity [19]: 91%
Activity [20]: 92%
Activity [21]: 100%

C=CCNC(=C\C(=O)/C=C/c1ccc(O)c(OC)c1)/C=C/c1ccc(O)c(OC)c1
solubility [1]: 25 µM (≈ 10.2 µg/mL)
inhibition [2]: 0.1%
IC50 [3]: 7.4 µM
Activity [4]: 1.14 µMequiv/µM
IC50 [5]: > 25 µM
IC50 [6]: 24.6 µM
IC50 [7]: > 25 µM
IC50 [8]: > 25 µM
IC50 [9]: > 25 µM
IC50 [10]: > 25 µM
IC50 [11]: > 25 µM
IC50 [12]: > 25 µM
IC50 [13]: > 25 µM
Activity [14]: 124%
Activity [15]: 115%
Activity [16]: 104%
Activity [17]: 89%
Activity [18]: 76%
Activity [19]: 99%
Activity [20]: 84%
Activity [21]: 267%
